The record followed here is ChEMBL document CHEMBL1250476, “Synthesis and antifungal evaluation of novel triazole derivatives as inhibitors of cytochrome P450 14alpha-demethylase” (2010).

A word on the MIC: it is the lowest concentration found to suppress growth. Low readings indicate a more susceptible organism, high ones a less susceptible organism.

Holding throughout (assay type): functional
Assay [1] relates to Candida albicans. Put plainly: Antifungal activity against Candida albicans SC5314 after 24 hrs by micro-broth dilution method. The conditions noted are these: SC5314, 24 h. The method in brief: (§1)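 Broth microdilution per NCCLS on Candida albicans. Compounds were dissolved in DMSO, serially diluted in growth medium, inoculated and incubated at 35 °C. Growth was read at 24 h, and MIC80 was taken as the first well with about 80% growth reduction relative to the drug-free control. Values are the mean of three replicates.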
(In general: In broth dilution the organism is exposed to a series of concentrations in liquid medium.)

For assay [2], the system named is Candida albicans. As to the kind of experiment: Antifungal activity against Candida albicans Y0109 after 24 hrs by micro-broth dilution method. The note with it: Y0109, 24 h. In short, it runs like this: as §1
The subject of the next assay is Cryptococcus neoformans. Put plainly: Antifungal activity against Cryptococcus neoformans after 72 hrs by micro-broth dilution method. The method in brief: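 Cryptococcus neoformans tested by NCCLS micro-broth dilution. Compounds were dissolved in DMSO, serially diluted in medium, inoculated and incubated at 35 °C. MIC80 was read at 72 h as the first well showing approximately 80% growth reduction compared with the drug-free well. Values are the mean of three replicate tests.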

A further assay deals with Candida parapsilosis. Put plainly: Antifungal activity against Candida parapsilosis by micro-broth dilution method. The note with it: Lodderomyces parapsilosis. The method in brief: (§2)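 MIC80 by broth microdilution in 96-well format following NCCLS. Compounds were dissolved in DMSO, serially diluted in growth medium, inoculated and incubated at 35 °C. The endpoint was the first well with about 80% growth reduction versus the drug-free well. Values are means of three replicate tests.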

The subject of another assay is Candida tropicalis. As to the kind of experiment: Antifungal activity against Candida tropicalis by micro-broth dilution method. In short, it runs like this:
as §2

In the next assay the test system is Trichophyton rubrum. As to the kind of experiment: Antifungal activity against Trichophyton rubrum by micro-broth dilution method. In short, it runs like this:
as §2

A further assay concerns Kluyveromyces marxianus. As to the kind of experiment: Antifungal activity against Candida kefyr by micro-broth dilution method. The method in brief: as §2
For another assay, the system named is Aspergillus fumigatus. As to the kind of experiment: Antifungal activity against Aspergillus fumigatus by micro-broth dilution method. The method in brief: as §2

Converted amounts (≈) assume the structure as drawn.

Take `N#Cc1ccccc1Cn1cc(CN(CC(O)(Cn2cncn2)c2ccc(F)cc2F)C2CC2)nn1` (stereo unspecified): the MIC against Candida albicans [1] is 0.25 µg/mL (≈ 0.51 µM); with Candida albicans [2], 16 µg/mL (≈ 32.6 µM); in the assay on Cryptococcus neoformans it was 64 µg/mL (≈ 130 µM); against Candida parapsilosis, 2 µg/mL (≈ 4.08 µM); in the assay with Candida tropicalis, 1 µg/mL (≈ 2.04 µM); with Trichophyton rubrum, 2 µg/mL (≈ 4.08 µM). The MIC in the assay with Kluyveromyces marxianus was 1 µg/mL (≈ 2.04 µM); in the assay with Aspergillus fumigatus, over 64 µg/mL.
For the compound `O=[N+]([O-])c1ccccc1Cn1cc(CN(CC(O)(Cn2cncn2)c2ccc(F)cc2F)C2CC2)nn1` (stereo unspecified), the MIC was 16 µg/mL (≈ 31.3 µM) against Candida albicans [1]; 0.0625 µg/mL (≈ 0.122 µM) in the assay on Candida albicans [2]; 64 µg/mL (≈ 125 µM) with Cryptococcus neoformans; 4 µg/mL (≈ 7.84 µM) against Candida parapsilosis; 4 µg/mL (≈ 7.84 µM) in the assay with Candida tropicalis; 4 µg/mL (≈ 7.84 µM) in the assay with Trichophyton rubrum. Besides, the figures for the MIC against Kluyveromyces marxianus and against Aspergillus fumigatus were 0.0625 µg/mL (≈ 0.122 µM) and over 64 µg/mL, respectively.
As to `Cc1ccccc1Cn1cc(CN(CC(O)(Cn2cncn2)c2ccc(F)cc2F)C2CC2)nn1` (stereo unspecified), the MIC with Candida albicans [1] was found to be 0.0625 µg/mL (≈ 0.13 µM); with Candida albicans [2], 0.0156 µg/mL (≈ 0.0325 µM); against Cryptococcus neoformans, 0.0625 µg/mL (≈ 0.13 µM); against Candida parapsilosis, 4 µg/mL (≈ 8.34 µM); against Candida tropicalis, 4 µg/mL (≈ 8.34 µM); in the assay with Trichophyton rubrum it was 1 µg/mL (≈ 2.09 µM). The figures for the minimum inhibitory concentration (MIC) in the assay on Kluyveromyces marxianus and against Aspergillus fumigatus were 0.25 µg/mL (≈ 0.521 µM) and over 64 µg/mL, respectively.
For the compound `CN(C/C=C/C#CC(C)(C)C)Cc1cccc2ccccc12` [TERBINAFINE], the MIC against Candida albicans [1] is 16 µg/mL (≈ 54.9 µM); in the assay on Candida albicans [2], 2 µg/mL (≈ 6.86 µM); with Cryptococcus neoformans it was 8 µg/mL (≈ 27.5 µM); against Candida parapsilosis, under 0.125 µg/mL; in the assay with Candida tropicalis, under 0.125 µg/mL; with Trichophyton rubrum, under 0.125 µg/mL. Also, the MIC with Kluyveromyces marxianus came out at 0.0625 µg/mL (≈ 0.214 µM); in the assay with Aspergillus fumigatus it was 0.25 µg/mL (≈ 0.858 µM).
Consider `CC(C)N(Cc1cn(Cc2cccc(F)c2)nn1)CC(O)(Cn1cncn1)c1ccc(F)cc1F` (stereo unspecified), for which the MIC was under 0.125 µg/mL against Candida albicans [1]; 0.0156 µg/mL (≈ 0.0321 µM) in the assay with Candida albicans [2]; 4 µg/mL (≈ 8.24 µM) against Cryptococcus neoformans; 0.25 µg/mL (≈ 0.515 µM) with Candida parapsilosis; under 0.125 µg/mL against Candida tropicalis; under 0.125 µg/mL in the assay with Trichophyton rubrum. Moreover, the MIC against Kluyveromyces marxianus was 0.0625 µg/mL (≈ 0.129 µM); against Aspergillus fumigatus, over 64 µg/mL.
For `OC(CN(Cc1cn(Cc2ccccc2Cl)nn1)C1CC1)(Cn1cncn1)c1ccc(F)cc1F` (stereo unspecified), the MIC was under 0.125 µg/mL in the assay on Candida albicans [1]; 0.0625 µg/mL (≈ 0.125 µM) in the assay on Candida albicans [2]; 4 µg/mL (≈ 8 µM) against Cryptococcus neoformans; 0.25 µg/mL (≈ 0.5 µM) in the assay on Candida parapsilosis; under 0.125 µg/mL against Candida tropicalis; under 0.125 µg/mL with Trichophyton rubrum. Moreover, the minimum inhibitory concentration (MIC) was 0.0156 µg/mL (≈ 0.0312 µM) against Kluyveromyces marxianus and over 64 µg/mL in the assay with Aspergillus fumigatus.
On to `Cc1ccc(Cn2cc(CN(CC(O)(Cn3cncn3)c3ccc(F)cc3F)C3CC3)nn2)cc1` (stereo unspecified), for which the MIC against Candida albicans [1] was under 0.125 µg/mL; against Candida albicans [2] it was 0.0156 µg/mL (≈ 0.0325 µM); against Cryptococcus neoformans it was 1 µg/mL (≈ 2.09 µM); against Candida parapsilosis, under 0.125 µg/mL; in the assay with Candida tropicalis, under 0.125 µg/mL; against Trichophyton rubrum it was under 0.125 µg/mL. The MIC in the assay on Kluyveromyces marxianus came out at 0.0156 µg/mL (≈ 0.0325 µM); with Aspergillus fumigatus it was 64 µg/mL (≈ 133 µM).
For `N#Cc1cccc(Cn2cc(CN(CC(O)(Cn3cncn3)c3ccc(F)cc3F)C3CC3)nn2)c1` (stereo unspecified), the minimum inhibitory concentration (MIC) against Candida albicans [1] was found to be 4 µg/mL (≈ 8.15 µM); in the assay on Candida albicans [2] it was 4 µg/mL (≈ 8.15 µM); against Cryptococcus neoformans, 64 µg/mL (≈ 130 µM); against Candida parapsilosis, 4 µg/mL (≈ 8.15 µM); in the assay with Candida tropicalis it was 1 µg/mL (≈ 2.04 µM); in the assay on Trichophyton rubrum it was 4 µg/mL (≈ 8.15 µM). The minimum inhibitory concentration (MIC) with Kluyveromyces marxianus is 1 µg/mL (≈ 2.04 µM); in the assay with Aspergillus fumigatus, over 64 µg/mL.
As for `OC(Cn1cncn1)(Cn1cncn1)c1ccc(F)cc1F` [FLUCONAZOLE], the MIC with Candida albicans [1] was 0.5 µg/mL (≈ 1.63 µM); against Candida albicans [2], 0.5 µg/mL (≈ 1.63 µM); against Cryptococcus neoformans it was 8 µg/mL (≈ 26.1 µM); in the assay with Candida parapsilosis, 2 µg/mL (≈ 6.53 µM); in the assay on Candida tropicalis, under 0.125 µg/mL; in the assay with Trichophyton rubrum it was under 0.125 µg/mL. The MIC against Kluyveromyces marxianus was 1 µg/mL (≈ 3.27 µM); in the assay with Aspergillus fumigatus it was over 64 µg/mL.
Turning to `CC(C)N(Cc1cn(Cc2ccc(Cl)cc2Cl)nn1)CC(O)(Cn1cncn1)c1ccc(F)cc1F` (stereo unspecified), the MIC in the assay on Candida albicans [1] amounted to 4 µg/mL (≈ 7.46 µM); against Candida albicans [2], 0.0156 µg/mL (≈ 0.0291 µM); in the assay with Cryptococcus neoformans, 8 µg/mL (≈ 14.9 µM); in the assay on Candida parapsilosis it was 0.5 µg/mL (≈ 0.932 µM); against Candida tropicalis, 0.25 µg/mL (≈ 0.466 µM); against Trichophyton rubrum, 0.25 µg/mL (≈ 0.466 µM). Also, the MIC against Kluyveromyces marxianus was 0.25 µg/mL (≈ 0.466 µM); with Aspergillus fumigatus, over 64 µg/mL.
As to `CC(C)N(Cc1cn(Cc2ccccc2Br)nn1)CC(O)(Cn1cncn1)c1ccc(F)cc1F` (stereo unspecified), the MIC was under 0.125 µg/mL against Candida albicans [1]; 0.0156 µg/mL (≈ 0.0285 µM) in the assay on Candida albicans [2]; 1 µg/mL (≈ 1.83 µM) against Cryptococcus neoformans; under 0.125 µg/mL in the assay on Candida parapsilosis; under 0.125 µg/mL with Candida tropicalis; under 0.125 µg/mL against Trichophyton rubrum. Further, the MIC was found to be 0.0156 µg/mL (≈ 0.0285 µM) with Kluyveromyces marxianus and 16 µg/mL (≈ 29.3 µM) against Aspergillus fumigatus.
In the case of `OC(CN(Cc1cn(Cc2ccc(Br)cc2)nn1)C1CC1)(Cn1cncn1)c1ccc(F)cc1F` (stereo unspecified), the MIC was 0.25 µg/mL (≈ 0.459 µM) against Candida albicans [1]; 0.0156 µg/mL (≈ 0.0287 µM) with Candida albicans [2]; 16 µg/mL (≈ 29.4 µM) against Cryptococcus neoformans; 1 µg/mL (≈ 1.84 µM) against Candida parapsilosis; 0.5 µg/mL (≈ 0.918 µM) with Candida tropicalis; 1 µg/mL (≈ 1.84 µM) in the assay with Trichophyton rubrum. For the same compound, the MIC was 0.0156 µg/mL (≈ 0.0287 µM) in the assay with Kluyveromyces marxianus and over 64 µg/mL against Aspergillus fumigatus.
